Results as given in ChEMBL document CHEMBL3272036, “Reactions of 2-acyloxyisobutyryl halides with nucleosides. Synthesis and biological evaluation of some 3"-acyl and 3',5'-diacyl derivatives of 1-beta-D-arabinofuranosylcytosine” (J Med Chem, 1976).
Converted amounts (≈) assume the structure as drawn. The source made the active and inactive calls. The rule behind the calls is not given here.

What was measured:
L1210 [1] = test: Antitumor activity against mouse L1210 cells allografted in BDF1 mouse assessed as survival at 200 mg/kg, ip administered as single dose measured on day 30 relative to vehicle-treated control; type: functional, organism-based; design: dose 200 mg/kg
Outline: (§1)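 Leukemic L1210 cells were introduced into mice. Each compound was then given as a single intraperitoneal injection 24 h later. Activity is expressed as % increase in life span (ILS), with the count of 30-day survivors per group. Doses tested were 100, 200, 500 and 1000 mg/kg.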

HeLa = test: Cytotoxicity against human HeLa cells after 48 hrs by Coulter counter analysis; type: functional; details: read-out: ED50 (the source's name)
Vaccinia virus = test: Antiviral activity against Vaccinia virus IHD infected in African green monkey BGM cells assessed as plaque reduction measured on day 5 by disk diffusion assay; type: functional; details: Orthopoxvirus vaccinia, 120 h, read-out: ED50 (the source's name)
Herpesviridae sp. = test: Antiviral activity against Herpes Simplex virus HF infected in African green monkey BGM cells assessed as plaque reduction measured on day 5 by disk diffusion assay; type: functional; details: 120 h, read-out: ED50 (the source's name)
L1210 [2] = test: Antitumor activity against mouse L1210 cells allografted in BDF1 mouse assessed as increase in life span at 200 mg/kg, ip administered as single dose relative to vehicle-treated control; type: functional; details: route intraperitoneal
Outline: (§2)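 Single intraperitoneal injection given 24 h after the leukemic cells were introduced, at 100, 200, 500 or 1000 mg/kg. Read-out is % increase in life span (ILS), with the count of 30-day survivors per group recorded (group sizes 7–8 mice).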

L1210 [3] = test: Antitumor activity against mouse L1210 cells allografted in BDF1 mouse assessed as survival at 500 mg/kg, ip administered as single dose measured on day 30 relative to vehicle-treated control; type: functional, organism-based; design: dose 500 mg/kg; outline: as §1
L1210 [4] = test: Antitumor activity against mouse L1210 cells allografted in BDF1 mouse assessed as increase in life span at 500 mg/kg, ip administered as single dose relative to vehicle-treated control; type: functional; details: route intraperitoneal; outline: as §2
L1210 [5] = test: Antitumor activity against mouse L1210 cells allografted in BDF1 mouse assessed as survival at 1000 mg/kg, ip administered as single dose measured on day 30 relative to vehicle-treated control; type: functional, organism-based; design: dose 1000 mg/kg; outline: as §1
L1210 [6] = test: Antitumor activity against mouse L1210 cells allografted in BDF1 mouse assessed as increase in life span at 100 mg/kg, ip administered as single dose relative to vehicle-treated control; type: functional; details: route intraperitoneal; outline: as §2
L1210 [7] = test: Antitumor activity against mouse L1210 cells allografted in BDF1 mouse assessed as increase in life span at 1000 mg/kg, ip administered as single dose relative to vehicle-treated control; type: functional; details: route intraperitoneal; outline: as §2
L1210 [8] = test: Antitumor activity against mouse L1210 cells allografted in BDF1 mouse assessed as survival at 100 mg/kg, ip administered as single dose measured on day 30 relative to vehicle-treated control; type: functional, organism-based; design: dose 100 mg/kg; outline: as §1

SMILES	Activity (L1210 [1])	EC50 (HeLa)	EC50 (Vaccinia virus)	EC50 (Herpesviridae sp.)	ILS at 200 mg/kg (L1210 [2])	Activity (L1210 [3])	ILS at 500 mg/kg (L1210 [4])	Activity (L1210 [5])	ILS at 100 mg/kg (L1210 [6])	ILS at 1000 mg/kg (L1210 [7])	Activity (L1210 [8])
CC(=O)OC[C@H]1O[C@@H](n2ccc(N)nc2=O)[C@@H](O)[C@@H]1OC(C)=O.Cl	inactive	0.06 µg/mL	3200 nM	16000 nM	10%	–	–	–	–	–	–
CCCC(=O)O[C@H]1[C@H](O)[C@H](n2ccc(N)nc2=O)O[C@@H]1CO	inactive	0.11 µg/mL (≈ 0.351 µM)	1200 nM	2800 nM	13%	inactive	22%	–	–	–	–
CCCCCCCCCCCCCC(=O)OC[C@H]1O[C@@H](n2ccc(N)nc2=O)[C@@H](O)[C@@H]1OC(=O)CCCCCCCCCCCCC	Active	1.4 µg/mL (≈ 2.11 µM)	5700 nM	10000 nM	> 240%	–	> 105%	inactive	> 255%	-12%	–
CCCCCCCCC(=O)OC[C@H]1O[C@@H](n2ccc(N)nc2=O)[C@@H](O)[C@@H]1OC(=O)CCCCCCCC.Cl	inactive	0.08 µg/mL	190 nM	520 nM	71%	–	–	–	–	–	–
C=CCCCCCCCC(=O)OC[C@H]1O[C@@H](n2ccc(N)nc2=O)[C@@H](O)[C@@H]1OC(=O)CCCCCCCC=C.Cl	–	0.1 µg/mL	–	–	–	–	–	–	–	–	–
CCCCCCCCCCCCCCCCCCCC(=O)OC[C@H]1O[C@@H](n2ccc(N)nc2=O)[C@@H](O)[C@@H]1OC(=O)CCCCCCCCCCCCCCCCCCC	inactive	> 10 µg/mL	> 30000 nM	> 30000 nM	39%	–	–	–	87%	> 205%	inactive
CCCCCC(=O)OC[C@H]1O[C@@H](n2ccc(N)nc2=O)[C@@H](O)[C@@H]1OC(=O)CCCCC	inactive	0.07 µg/mL (≈ 0.159 µM)	220 nM	900 nM	11%	–	–	–	4%	–	inactive
CCCCCCCCCCCCCCCC(=O)OC[C@H]1O[C@@H](n2ccc(N)nc2=O)[C@@H](O)[C@@H]1OC(=O)CCCCCCCCCCCCCCC	–	> 10 µg/mL	30000 nM	> 30000 nM	> 255%	–	–	–	–	> 237%	–
CCCCCCCCCCCCCCCCCCCC(=O)O[C@H]1[C@H](O)[C@H](n2ccc(N)nc2=O)O[C@@H]1CO	inactive	0.1 µg/mL (≈ 0.186 µM)	> 30000 nM	> 30000 nM	164%	–	> 274%	Active	91%	> 295%	inactive
Cl.Nc1ccn([C@@H]2O[C@H](COC(=O)Cc3ccccc3)[C@@H](OC(=O)Cc3ccccc3)[C@@H]2O)c(=O)n1	inactive	0.13 µg/mL	2300 nM	1300 nM	29%	–	–	–	–	–	–
CCCCCCCCCCCC(=O)OC[C@H]1O[C@@H](n2ccc(N)nc2=O)[C@@H](O)[C@@H]1OC(=O)CCCCCCCCCCC	Active	0.5 µg/mL (≈ 0.823 µM)	2050 nM	7200 nM	> 285%	–	–	–	–	> 260%	–
CCCCCCCCCCCCCCCCCC(=O)O[C@H]1[C@H](O)[C@H](n2ccc(N)nc2=O)O[C@@H]1CO	–	0.13 µg/mL (≈ 0.255 µM)	380 nM	700 nM	> 228%	–	–	inactive	> 219%	-23%	Active
CCCCCCC/C=C\C(=O)O[C@H]1[C@H](O)[C@H](n2ccc(N)nc2=O)O[C@@H]1CO.Cl	inactive	0.06 µg/mL	110 nM	230 nM	22%	–	–	–	–	–	–
CCCCCCCCCCCCCCCCCC(=O)OC[C@H]1O[C@@H](n2ccc(N)nc2=O)[C@@H](O)[C@@H]1OC(=O)CCCCCCCCCCCCCCCCC	inactive	10 µg/mL (≈ 12.9 µM)	> 30000 nM	> 30000 nM	124%	–	–	–	–	> 328%	–
Cl.Nc1ccn([C@@H]2O[C@H](CO)[C@@H](OC(=O)Cc3ccccc3)[C@@H]2O)c(=O)n1	inactive	0.11 µg/mL	460 nM	1500 nM	8%	–	–	–	–	–	–
CCCC(=O)OC[C@H]1O[C@@H](n2ccc(N)nc2=O)[C@@H](O)[C@@H]1OC(=O)CCC	inactive	0.11 µg/mL (≈ 0.287 µM)	1150 nM	5200 nM	8%	–	–	–	14%	–	inactive
CC(=O)O[C@H]1[C@H](O)[C@H](n2ccc(N)nc2=O)O[C@@H]1CO	inactive	0.14 µg/mL (≈ 0.491 µM)	580 nM	1450 nM	19%	inactive	20%	–	14%	–	inactive
CCCCCCCCCCC(=O)O[C@H]1[C@H](O)[C@H](n2ccc(N)nc2=O)O[C@@H]1CO	–	0.04 µg/mL (≈ 0.0972 µM)	100 nM	120 nM	> 125%	–	> 99%	–	> 127%	–	–
CCCCCCCCCC(=O)OC[C@H]1O[C@@H](n2ccc(N)nc2=O)[C@@H](O)[C@@H]1OC(=O)CCCCCCCCC	–	0.11 µg/mL (≈ 0.199 µM)	350 nM	780 nM	> 214%	–	> 205%	inactive	–	-4%	–
CCCCCCCCC(=O)O[C@H]1[C@H](O)[C@H](n2ccc(N)nc2=O)O[C@@H]1CO	inactive	0.05 µg/mL (≈ 0.13 µM)	100 nM	300 nM	59%	–	> 189%	–	–	> 142%	–
CCCCCCCC/C=C\CCCCCCCCCCCC(=O)OC[C@H]1O[C@@H](n2ccc(N)nc2=O)[C@@H](O)[C@@H]1OC(=O)CCCCCCCCCCC/C=C\CCCCCCCC	inactive	> 10 µg/mL	> 30000 nM	> 30000 nM	86%	–	–	–	58%	–	inactive
CCCCCCCCCCC(=O)OC[C@H]1O[C@@H](n2ccc(N)nc2=O)[C@@H](O)[C@@H]1OC(=O)CCCCCCCCCC	inactive	0.4 µg/mL (≈ 0.69 µM)	300 nM	780 nM	> 300%	Active	117%	–	> 280%	–	–
CCCCCCCCCCCCCC(=O)O[C@H]1[C@H](O)[C@H](n2ccc(N)nc2=O)O[C@@H]1CO	Active	0.08 µg/mL (≈ 0.176 µM)	180 nM	640 nM	> 284%	inactive	-21%	inactive	> 266%	-23%	–
C=CCCCCCCCCC(=O)O[C@H]1[C@H](O)[C@H](n2ccc(N)nc2=O)O[C@@H]1CO	inactive	0.05 µg/mL (≈ 0.122 µM)	110 nM	440 nM	49%	–	> 191%	–	–	> 52%	–
CCCCCCCCCCCCCCCCCCCCCC(=O)OC[C@H]1O[C@@H](n2ccc(N)nc2=O)[C@@H](O)[C@@H]1OC(=O)CCCCCCCCCCCCCCCCCCCCC	inactive	> 10 µg/mL	> 30000 nM	> 30000 nM	27%	–	–	inactive	10%	113%	inactive
CCCCCCCC(=O)OC[C@H]1O[C@@H](n2ccc(N)nc2=O)[C@@H](O)[C@@H]1OC(=O)CCCCCCC.Cl	inactive	0.13 µg/mL	220 nM	2600 nM	20%	–	–	inactive	-28%	46%	inactive
CCCCCCCC/C=C/CCCCCCCC(=O)O[C@H]1[C@H](O)[C@H](n2ccc(N)nc2=O)O[C@@H]1CO	–	0.05 µg/mL (≈ 0.0985 µM)	940 nM	1500 nM	> 258%	–	–	–	> 246%	–	–
CCCCCCCC/C=C\CCCCCCCC(=O)O[C@H]1[C@H](O)[C@H](n2ccc(N)nc2=O)O[C@@H]1CO	inactive	0.06 µg/mL (≈ 0.118 µM)	730 nM	940 nM	67%	–	–	–	–	–	–
